PMC6117112 (ACS chemical biology, 2018)
Read-outs that look alike come from different tables or passages of the source.

Key:
[1] = MTT cytotoxicity assay in HUVECs, in the dark; format: cell-based, human; conditions: human, HUVECs (human umbilical vein endothelial cells)
A549 cells = test: Mitochondrial bioenergetics; format: cell-based, human
Outline: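 Seeded 20,000 cells/well 24 h before, then 4 h with vehicle (0.4% DMSO) or test compound (0.1, 1.0, 10 μM). One plate blue-LED illuminated 1 h at 37 °C, the other kept dark. XF base medium with 1 mM pyruvate, 2 mM glutamine, 25 mM glucose, pH 7.4; 30 min at 37 °C, no CO2. OCR over 80 min after oligomycin, FCCP, then rotenone/antimycin A (each 1.0 μM). Three experiments × 8 replicates; mean ±SEM; one-way ANOVA, Tukey.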

[2] = MTT cytotoxicity assay in A549 cells, in the dark; format: cell-based; conditions: human
[3] = format: cell-based; conditions: human, A549 cells
[4] = format: cell-based; conditions: human, HUVECs (human umbilical vein endothelial cells)
mitochondria = conditions: cited from earlier work
HUVECs = test: MTT cytotoxicity assay in HUVECs, in the dark; format: cell-based, human; conditions: HUVECs, non-illuminated
[5] = 10 μM, after 1 h of illumination to induce CO release

| SMILES | IC50 [1] [µM] | IC50 [2] [µM] | IC50 [4] [µM] | also measured |
| --- | --- | --- | --- | --- |
| O=C(NCC[P+](c1ccccc1)(c1ccccc1)c1ccccc1)c1ccc(-c2oc3cc4ccccc4cc3c(=O)c2O)cc1.[Br-] [Compound 2, (2-(4-(3-hydroxy-4-oxo-4H-benzo[g]chromen-2-yl)benzamido)ethyl)triphenylphosphonium bromide] | 1.51 ± 1.4 | 14.1 ± 2.7 | 3.78 ± 1.5 | ATP production (OCR) (A549 cells; [5]): decreased; basal respiration (OCR) (A549 cells; [5]): decreased; maximal respiration (OCR) (A549 cells; [5]): decreased; reserve capacity (OCR) (A549 cells; [5]): decreased; concentration needed to produce significant changes in bioenergetics parameters (A549 cells; light-triggered CO release): 10 µM; IC50 [3]: 4.6 ± 3.6 µM |
| O=C(O)CC[P+](c1ccccc1)(c1ccccc1)c1ccccc1.[Br-] [TPPBr, 2-carboxyethyl-triphenylphosphonium bromide, reference compound] | > 100 | > 100 | > 100 | changes in the mitochondrial bioenergetics profile (A549 cells; 0.1–10 μM, illuminated or non-illuminated cells): no significant changes |
| O=c1cc(-c2ccccc2)oc2cc(O)c(O)c(O)c12 [baicalein] |  |  |  | effect on mitochondrial bioenergetics (mitochondria): decreases ATP-production via uncoupling of mitochondrial membranes |
| O=C(NCCCCCCCC[P+](c1ccccc1)(c1ccccc1)c1ccccc1)c1ccc(-c2oc3cc4ccccc4cc3c(=O)c2O)cc1 [Compound 3, (8-(4-(3-hydroxy-4-oxo-4H-benzo[g]chromen-2-yl)benzamido)octyl)triphenylphosphonium bromide] | 8.4 ± 3.6 | 8.48 ± 4 |  |  |
| O=C(NCCCCCCCC[P+](c1ccccc1)(c1ccccc1)c1ccccc1)c1ccc(C(=O)Oc2cc3ccccc3cc2C(=O)O)cc1 [Compound 5, (8-(4-(((3-carboxynaphthalen-2-yl)oxy)carbonyl)benzamido)octyl)triphenylphosphonium bromide] | 90 ± 7.5 | 69.1 ± 11 |  |  |
| O=C(NCC[P+](c1ccccc1)(c1ccccc1)c1ccccc1)c1ccc(C(=O)Oc2cc3ccccc3cc2C(=O)O)cc1.[Br-] [Compound 4, (2-(4-(((3-carboxynaphthalen-2-yl)oxy)carbonyl)benzamido)ethyl)triphenylphosphonium bromide] |  | > 100 | > 100 | cytotoxicity (MTT), result in words (HUVECs): no cytotoxicity |
| O=c1c(O)c(-c2ccc(O)c(O)c2)oc2cc(O)cc(O)c12 [quercetin] |  |  |  | effect on mitochondrial bioenergetics (mitochondria): increases basal respiration, maximal respiration, ATP-linked respiration and the reserve capacity of mitochondria |
